Measurements gathered from unrelated publications.
Protocols differ between the studies behind these lines.
Target: Adenosine receptor A2a (ADORA2A, Homo sapiens, UniProt P29274)
Effect on: ligand displacement
Technique: radioligand

CC(C)CN1CCCn2c1nc1c2c(=O)n(C)c(=O)n1C
Ki (cell membranes): 930 nM

CNC(=O)c1csc(Nc2cccc(C)n2)n1
Ki (cell membranes): 7100 nM

C#CCCCCC(=O)NCCNC(=O)COc1ccc(-c2nc3c([nH]2)c(=O)n(CCC)c(=O)n3CCC)cc1
Ki (cell membranes): 23.2 nM

Nc1nc(I)nc2c1ncn2[C@H]1[C@H](O)[C@H](O)[C@]2(CCl)C[C@H]12
Ki: 5350 nM

c1coc(-c2nc3cc(CCN4CCOCC4)ccc3o2)c1
Ki (cell membranes): 11000 nM

CCNC(=O)[C@H]1O[C@@H](n2cnc3c(N)nc(NN=C[C@H]4CCC=CO4)nc32)[C@H](O)[C@@H]1O
Ki: 3.76 nM

CCCCN1CCCn2c1nc1c2c(=O)n(CCC)c(=O)n1CCC
Ki (cell membranes): 1390 nM

c1ccc2[nH]c(-c3nc4ccccc4[nH]3)nc2c1
Ki (cell membranes): 140 nM

CNC(=O)[C@@]12C[C@@H]1[C@@H](n1cnc3c(NCc4cn(-c5ccc(C(=O)NCCCF)cc5)nn4)nc(Cl)nc31)[C@H](O)[C@@H]2O
Ki (cell membranes): 1840 nM

c1coc(-c2nc3cc(NCCN4CCCCC4)ccc3o2)c1
Ki (cell membranes): 11000 nM

Nc1nc(-c2ccccc2)nn1C(=O)CCc1ccccc1
Ki (cell membranes): 2000 nM

OC[C@@]12C[C@@H]1[C@@H](n1cnc3c(N[C@@H](C4CCC4)C4CC4)nc(I)nc31)[C@H](O)[C@@H]2O
Ki: 3080 nM
